This note sets out measurements from ChEMBL document CHEMBL4371014, “Novel Allosteric Ligands of γ-Aminobutyric Acid Transporter 1 (GAT1) by MS Based Screening of Pseudostatic Hydrazone Libraries” (J Med Chem, 2018).

The source made the active and inactive calls. No cut-off for these calls is given here.

In experiment [1] the target is Sodium- and chloride-dependent GABA transporter 1 (Homo sapiens) (UniProt P30531). As to conditions: 100 nM.
The target is the same in experiment [2]. As to conditions: 1 uM.
The target is the same in experiment [3]. The experiment is described as follows: Inhibition of human GAT1 expressed in HEK293 cells assessed as reduction in [3H]GABA uptake preincubated for 25 mins followed by [3H]GABA addition and measured after 4 mins by liquid scintillation counting method. The format is cell-based.
Experiment [4] concerns the target Sodium- and chloride-dependent GABA transporter 1 (Mus musculus) (UniProt P31648). The experiment is described as follows: Inhibition of NO711 binding to mouse GAT1 expressed in HEK293 cell membranes assessed as residual binding at 1 uM preincubated for 4 hrs followed by NO711 addition and measured after 40 mins by LC-ESI-MS/MS analysis relative to control. The essentials: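 Single hydrazones formed in situ in the presence of mouse GAT1 from one aldehyde (1.0 µM) and hydrazine (200 µM). Formation ran 4 h, then NO711 MS marker was added for 40 min. Specifically bound NO711 was freed from the target and quantified by LC-ESI-MS/MS. Results are % remaining specific binding, means±SD of four replicates.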

Experiment [5] concerns the target Sodium- and chloride-dependent GABA transporter 1 (Homo sapiens) (UniProt P30531). Nature of the experiment: Non-competitive inhibition of human GAT1 expressed in COS cells assessed as reduction in [2H6]GABA uptake by measuring [2H6]GABA Bmax at 10 uM preincubated for 25 mins followed by [2H6]GABA addition and measured after 4 mins […] (reference value: 79.5 +/- 5 pmol/mg). The format is cell-based.

For experiment [6], the system named is Betaine/GABA transporter BGT1 (Mus musculus). Nature of the experiment: Inhibition of mouse GAT2 expressed in HEK293 cells assessed as reduction in [3H]GABA uptake at 100 uM preincubated for 25 mins followed by [3H]GABA addition and measured after 10 mins by liquid scintillation counting method relative to control.
Experiment [7] addresses Sodium- and chloride-dependent GABA transporter 1 (Mus musculus) (UniProt P31648). The experiment is described as follows: Inhibition of mouse GAT1 expressed in HEK293 cells assessed as reduction in [3H]GABA uptake at 100 uM preincubated for 25 mins followed by [3H]GABA addition and measured after 4 mins by liquid scintillation counting method relative to control. It is filed as cell-based.

The subject of experiment [8] is Slc6a13 GABA transporter mGAT3 (Mus musculus). Nature of the experiment: Inhibition of mouse GAT3 expressed in HEK293 cells assessed as reduction in [3H]GABA uptake at 100 uM preincubated for 25 mins followed by [3H]GABA addition and measured after 4 mins by liquid scintillation counting method relative to control.
The target of experiment [9] is Sodium- and chloride-dependent GABA transporter 1 (Homo sapiens) (UniProt P30531). The experiment is described as follows: Non-competitive inhibition of human GAT1 expressed in COS cells assessed as reduction in [2H6]GABA uptake by measuring [2H6]GABA Bmax at 1 uM preincubated for 25 mins followed by [2H6]GABA addition and measured after 4 mins […] (reference value: 79.5 +/- 5 pmol/mg). The format is cell-based.

The target of experiment [10] is T1, GABA transporter 4 (Mus musculus) (UniProt P31650).
T1 sequence (whole entry): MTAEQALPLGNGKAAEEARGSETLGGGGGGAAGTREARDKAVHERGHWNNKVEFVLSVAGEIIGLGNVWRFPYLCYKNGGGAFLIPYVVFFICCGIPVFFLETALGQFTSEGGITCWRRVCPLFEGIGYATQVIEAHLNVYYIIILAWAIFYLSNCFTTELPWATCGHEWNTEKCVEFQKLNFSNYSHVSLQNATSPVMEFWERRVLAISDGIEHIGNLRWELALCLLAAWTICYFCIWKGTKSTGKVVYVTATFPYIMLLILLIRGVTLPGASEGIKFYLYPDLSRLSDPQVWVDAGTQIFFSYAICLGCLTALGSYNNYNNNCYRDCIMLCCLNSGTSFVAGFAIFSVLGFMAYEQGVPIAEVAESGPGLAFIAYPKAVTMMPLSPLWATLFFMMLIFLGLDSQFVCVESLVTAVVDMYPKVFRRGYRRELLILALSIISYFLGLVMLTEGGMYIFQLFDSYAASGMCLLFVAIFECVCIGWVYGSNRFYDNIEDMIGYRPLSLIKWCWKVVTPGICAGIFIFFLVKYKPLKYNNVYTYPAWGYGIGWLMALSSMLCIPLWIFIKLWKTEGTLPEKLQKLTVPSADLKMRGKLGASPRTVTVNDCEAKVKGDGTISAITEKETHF
Nature of the experiment: Inhibition of mouse GAT4 expressed in HEK293 cells assessed as reduction in [3H]GABA uptake at 100 uM preincubated for 25 mins followed by [3H]GABA addition and measured after 4 mins by liquid scintillation counting method relative to control. It is filed as cell-based.

Chain of Sodium- and chloride-dependent GABA transporter 1 (Homo sapiens) (P30531 whole entry, looked up): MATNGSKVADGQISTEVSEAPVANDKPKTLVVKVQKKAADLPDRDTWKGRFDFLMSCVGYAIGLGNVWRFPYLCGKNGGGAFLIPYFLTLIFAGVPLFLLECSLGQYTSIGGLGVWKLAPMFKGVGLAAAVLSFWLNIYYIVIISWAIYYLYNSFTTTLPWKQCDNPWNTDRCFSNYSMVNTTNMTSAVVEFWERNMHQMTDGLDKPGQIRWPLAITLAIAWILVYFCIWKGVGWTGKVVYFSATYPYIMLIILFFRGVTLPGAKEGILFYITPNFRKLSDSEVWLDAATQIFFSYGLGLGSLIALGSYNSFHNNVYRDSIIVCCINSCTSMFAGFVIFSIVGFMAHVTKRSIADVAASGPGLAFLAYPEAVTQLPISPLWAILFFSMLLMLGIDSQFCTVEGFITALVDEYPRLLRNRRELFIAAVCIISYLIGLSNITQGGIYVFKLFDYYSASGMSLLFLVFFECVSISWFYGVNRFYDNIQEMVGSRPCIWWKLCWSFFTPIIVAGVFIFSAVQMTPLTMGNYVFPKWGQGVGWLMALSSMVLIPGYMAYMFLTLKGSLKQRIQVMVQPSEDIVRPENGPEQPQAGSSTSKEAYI

As to `Cc1ccsc1C(=CCCN1CCC[C@@H](C(=O)O)C1)c1sccc1C`, the results for the Bmax in experiment [1] and in [2] were 79.9 pmol/mg and 81 pmol/mg, respectively. Moreover, the inhibition entry in experiment [3] was “Active”.
Take `O=C(O)C1=CCCN(CCON=C(c2ccccc2)c2ccccc2)C1`: the inhibition entry in [3] was “Active”.
As for `Cc1ccsc1-c1sc(/C=N/NCC[C@H]2CNC[C@H](C(=O)O)C2)cc1C` (racemic), the Activity in experiment [4] was over 50%.
As for `O=C(O)[C@H]1CNC[C@@H](CCN/N=C/c2ccc(-c3ccc(C(F)(F)F)cc3Cl)o2)C1` (racemic), the Activity in experiment [4] turned out to be 47%. Also, the inhibition result in [3] was “Active”.
With `O=C(O)[C@H]1CNC[C@@H](CCN/N=C/c2ccc(-c3ccc(Cl)cc3Cl)o2)C1` (racemic), the Activity in [4] came to 41%. Further, in experiment [3], the inhibition result was “Active”.
For `O=C(O)[C@H]1CNC[C@@H](CN/N=C/c2ccc(-c3cc(C(F)(F)F)cc(C(F)(F)F)c3)o2)C1` (racemic), the Activity in experiment [4] was found to be 32%. Moreover, the inhibition entry in experiment [3] is “Active”. For the same molecule, the Bmax in [5] came to 38.9 pmol/mg; in [9] it was 57.1 pmol/mg. The inhibition in [6] is 84%; in experiment [7], 50%; in [8] it was 65%; in [10] it was 79%.
`O=C(O)[C@H]1CNC[C@@H](CN/N=C/c2ccc(-c3cc(C(F)(F)F)ccc3Cl)o2)C1` (racemic): the Activity in [4] was 38%. The inhibition result in experiment [3] is “Active”. The inhibition stood at 91% in [6], 57% in [8] and 57% in [10].
Regarding `O=C(O)[C@H]1CNC[C@@H](CN/N=C/c2ccc(-c3ccc(C(F)(F)F)cc3Cl)o2)C1` (racemic), the Activity in experiment [4] is 40%. In experiment [3], the inhibition result was “Active”. The inhibition in [6] stood at 65%; in experiment [8], 59%; in experiment [10] it was 53%.
In the case of `O=C(O)[C@H]1CNC[C@@H](CN/N=C/c2ccc(-c3cccc4ccccc34)o2)C1` (racemic), the Activity in experiment [4] was 16%. The inhibition result in experiment [3] was “Active”. For the same molecule, the Bmax in [5] was 28.3 pmol/mg; in experiment [9] it was 48.4 pmol/mg. Also, the inhibition in experiment [6] came to 64%.
`O=C(O)[C@H]1CNC[C@H](CCN/N=C/c2ccc(-c3ccc(C(F)(F)F)cc3Cl)o2)C1` (racemic): the Activity in experiment [4] is over 50%.
`O=C(O)[C@H]1CNC[C@H](CCN/N=C/c2ccc(-c3ccccc3OC(F)(F)F)o2)C1` (racemic): the Activity in experiment [4] is over 50%.
On the same count and under the same terms, in the case of `O=C(O)[C@H]1CNC[C@H](CCN/N=C/c2ccc(C#Cc3ccccc3)s2)C1` (racemic) it was over 50%; in that of `O=C(O)[C@H]1CNC[C@H](CCN/N=C/c2ccccc2-n2cccc2)C1` (racemic), over 50%.
Consider `O=C(O)[C@H]1CNC[C@H](CCN/N=C/c2cccn2-c2ccc(C(F)(F)F)cc2)C1` (racemic), for which the Activity in experiment [4] is over 50%.
Still for that read-out and setting: in the case of `O=C(O)[C@H]1CNC[C@H](CCN/N=C/c2csc3ccccc23)C1` (racemic) it was over 50%; in that of `O=C(O)[C@H]1CNC[C@H](CCN/N=C/c2sccc2-n2cccc2)C1` (racemic), over 50%.
Still for that read-out and setting: in the case of `O=C(O)[C@H]1CNC[C@H](CN/N=C/c2ccc(C#Cc3ccccc3)s2)C1` (racemic) it was over 50%.
Take `O=C(O)[C@H]1CNC[C@H](CN/N=C/c2cccn2-c2ccc(C(F)(F)F)cc2)C1` (racemic): the Activity in [4] was over 50%.

Broadly, the inhibition is the share of the control response that was lost under treatment.
